Only some compounds are listed: those with a hit (about 2.3% of all), similar ones and a draw of the others.
STEP inh: blocks human striatal-enriched tyrosine phosphatase; hit rate 0.25% among 360,000; recombinant STEP, OMFP fluorogenic substrate, fluorescence; inhibition, % at 20 µM; P54829;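 active = inhibition at 20 µM, scaled per plate between control wells, above about 37%, limit read from the data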
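Measure: Control-normalized % inhibition with plate pattern correction | Test system: STEP phosphatase, cell-free reaction | Medium: pH 6.0 Bis-Tris with DTT and Tween 20 | Technique: Fluorescence, 480/540 nm | Times: Reaction 20 min, ambient temperature | Doses: Single compound dose of 20 µM, 1% DMSO final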
LMPTP block: blocks human LMPTP phosphatase | recombinant LMPTP-A, OMFP fluorogenic substrate, fluorescence intensity | AID 651560 | hit rate 0.22% among 360,000 | inhibition, % at 20 µM | P24666;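 active = compounds that cut the enzyme signal by at least half of the control window in the single-dose screen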
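test system = LMPTP-A | amount = 0.625 nM LMPTP-A final | reagent = fluorogenic phosphatase substrate OMFP at 400 µM final | incubation = 50 min at room temperature | benchmarks = no-enzyme low control, uninhibited high control | medium = Bis-Tris pH 6.0, DTT, detergent | signal = fluorescence intensity of OMFP turnover product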
DNMT1 inh: blocks human DNA methyltransferase DNMT1; P26358; inhibition (reported as % activation of signal), % at 10 µM; DNMT1 molecular beacon, Hinp1I cleavage, fluorescence; hit rate 0.83% among 360,000; in the data active = inhibition above about 50%
SUMO1 PPI mod: SUMO1-SIM interaction modulation | P63165 | SUMO1 binding to a labelled peptide, TR-FRET, 1 h | inhibition, % at 20 µM | hit rate 0.33% among 360,000 | AID 602429; in the data active = inhibition above about 37%
Target sequence (P63165 whole entry, looked up): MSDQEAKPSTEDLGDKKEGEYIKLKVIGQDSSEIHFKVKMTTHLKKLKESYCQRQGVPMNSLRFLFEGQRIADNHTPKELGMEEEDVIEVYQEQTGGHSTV
Rpn11 block: blocks the human proteasome subunit Rpn11; O00487; AID 588493; human 26S proteasome, Ub4-pepOG fluorescence polarization; 20S core pre-blocked with epoxomicin; hit rate 0.59% among 360,000; inhibition, % at 20 µM;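 active = inhibition at 20 µM, scaled to each plate's controls, above about 33%, limit read from the data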
Target sequence (O00487 whole entry, looked up): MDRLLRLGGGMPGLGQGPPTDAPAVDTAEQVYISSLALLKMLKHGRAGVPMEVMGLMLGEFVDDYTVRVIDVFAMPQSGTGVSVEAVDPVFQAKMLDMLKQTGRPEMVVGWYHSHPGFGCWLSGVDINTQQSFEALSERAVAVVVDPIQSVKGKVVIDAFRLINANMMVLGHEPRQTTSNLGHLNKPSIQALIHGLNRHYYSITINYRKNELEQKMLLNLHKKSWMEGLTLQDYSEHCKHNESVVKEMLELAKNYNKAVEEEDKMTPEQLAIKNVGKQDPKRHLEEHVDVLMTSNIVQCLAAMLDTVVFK
Scp1 inh: blocks human Scp-1 phosphatase activity | Q9GZU7 | Recombinant Scp1, phosphopeptide, malachite green phosphate absorbance | inhibition, % at 20 µM | hit rate 0.88% among 340,000;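 active = inhibition above about 50% at 20 µM, limit read from the data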
Target sequence (Q9GZU7 76-261 limits assumed): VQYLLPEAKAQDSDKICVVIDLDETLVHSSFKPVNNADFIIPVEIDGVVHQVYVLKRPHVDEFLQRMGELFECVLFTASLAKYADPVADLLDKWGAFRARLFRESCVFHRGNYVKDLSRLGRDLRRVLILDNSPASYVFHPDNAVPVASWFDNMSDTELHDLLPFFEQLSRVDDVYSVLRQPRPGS
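Incubation: 45 min enzyme reaction at room temperature / System: truncated SCP-1 phosphatase (76-261aa) / Reagent: Phospho 17-mer peptide substrate / Buffer or medium: Acidic Tris acetate buffer with magnesium and detergent / Signal: absorbance at 630 nm / Doses: one concentration, 20 µM, with 1.0% DMSO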
Scp-1 conf: Scp-1 (human) inhibition, single-dose confirmed. shares compounds with Scp1 inh. recombinant SCP-1 catalytic domain, phosphate release, malachite green absorbance. inhibition, % at 20 µM. hit rate 61% among 2,500. AID 540281
Scp-1 MG ctr: colorimetric interference in Scp-1 counter-screen; shares compounds with Scp1 inh; Colorimetric interference counterscreen, malachite green absorbance 630 nm; apparent inhibition (interference), % at 20 µM; 2,500 tested, under 10 active;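 note: compounds added after enzyme reaction finished so only phosphate colour detection is probed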
Scp1 DSF: Scp-1 (human) binding by thermal shift. shares compounds with Scp1 inh. Recombinant SCP1, Sypro Orange thermal shift Tm. thermal shift relative to vanadate control, % at 40 µM. hit rate 25% among 1,500. AID 540329;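 active = substances whose mean melting-temperature shift, as a percentage of the reference inhibitor's shift, reaches about 5.3%, limit read from the data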
Beacon interf DR: beacon fluorescence artifact, dose response counter-screen; IC50, µM; 200 tested, under 10 active; shares compounds with DNMT1 inh; molecular beacon fluorescence, spectral interference counter-screen; call rule not given here
DNMT1 confirm: confirmation of human DNMT1 inhibitors; DNMT1 molecular beacon HinP1I cleavage, fluorescence; hit rate 8% among 2,300; shares compounds with DNMT1 inh; inhibition, % at 10 µM;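 active = average inhibition of at least 30% in the single-concentration confirmation test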
Beacon interf: beacon fluorescence artifact counter-screen. AID 602387. activation (fluorescence interference), % at 10 µM. shares compounds with DNMT1 inh. DNMT1 molecular beacon spectral interference counterscreen, fluorescence 485/520. hit rate 1% among 2,300;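 active = activation of at least 30% at 10 µM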;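 note: DNMT1 catalytic domain with a HinP1I cleavage step and a FAM/dabcyl DNA beacon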
Large screens that a line does not name were inactive (follow-up assays come after a bar, where shown); ! = not confirmed by another sample.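 Rule for the calls, unless noted: active = inhibition of at least 30% at 20 µM; inactive = the rest.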

CCOC(=O)C1=C(O)/C(=C/c2ccc(CNC(=O)C(=O)Nc3ccc(C)cc3)o2)N=C1C	DNMT1 inh 90, Scp1 inh 69 | Scp-1 conf inactive | Scp-1 MG ctr inactive | DNMT1 confirm inactive | Beacon interf inactive
COc1ccc(CCNC(=O)/C=C/c2ccco2)cc1OC	none
O=C(COC(=O)C1CC2C=CC1C2)NCc1ccco1 (configuration not stated)	DNMT1 inh 89, Scp1 inh 71 | Scp-1 conf 70 | Scp-1 MG ctr inactive | Scp1 DSF inactive | DNMT1 confirm inactive | Beacon interf inactive
O=C(Nc1ccccc1)c1ccc2nc(-c3ccco3)c(-c3ccco3)nc2c1	DNMT1 inh 83, Scp1 inh 71 | Scp-1 conf inactive | Scp-1 MG ctr inactive | DNMT1 confirm inactive | Beacon interf inactive
CC(=O)Nc1cccc(-c2ccnc3c2CC(C(=O)NCc2ccc(N(C)C)cc2)O3)c1 (configuration not stated)	none (no result: Scp1 inh)
CC1=NOC(=O)/C1=C\c1ccc(-c2ccc(Cl)c(C(=O)O)c2)o1	DNMT1 inh 82, Scp1 inh 67 | Scp-1 conf 58 | Scp-1 MG ctr inactive | Scp1 DSF inactive | DNMT1 confirm inactive | Beacon interf inactive
Cc1cc(C(=O)OCC(=O)NC2CCCCC2C)c2ccccc2n1 (configuration not stated)	none
COc1ccc2nc(-c3ccco3)c(-c3ccco3)nc2c1	LMPTP block 53.9, DNMT1 inh 97.9, SUMO1 PPI mod 43.7, Scp1 inh 77.0 | DNMT1 confirm inactive | Beacon interf inactive
CCOC(=O)c1c(NC(=O)CSc2nnc(C)c(=O)[nH]2)sc2c1CCCC2	none
O=C1NN(c2ccccc2)C(=O)/C1=C/c1ccc(-c2ccc(C(=O)O)cc2)o1	DNMT1 inh 78, Scp1 inh 77 | Scp-1 conf 58 | Scp-1 MG ctr inactive | Scp1 DSF 15 | Beacon interf DR inactive | DNMT1 confirm inactive | Beacon interf inactive
O=C(O)/C=C/c1ccc([N+](=O)[O-])o1	DNMT1 inh 75, Scp1 inh 58 | DNMT1 confirm inactive | Beacon interf inactive
O=C(/C=C/[C@H]1O[C@@H](n2ccc(=O)[nH]c2=O)[C@H](O)[C@@H]1O)NCCCc1ccccc1	DNMT1 inh 79.5 (no result: Scp1 inh) | DNMT1 confirm inactive | Beacon interf inactive
CCC(=O)Nc1cccc(-c2cc3ccccc3oc2=O)c1	none
Cc1nc(SCC(=O)O)c(C#N)c2c1CCCC2	DNMT1 inh 58, Scp1 inh 96 | Scp-1 conf 70 | Scp-1 MG ctr inactive | Scp1 DSF inactive | DNMT1 confirm inactive | Beacon interf inactive
CSCCC(NC(=O)C1CCCC1)c1nnc2ccccn12 (configuration not stated)	none
CCN(CC)S(=O)(=O)c1cccc(C(=O)N[C@H](C(=O)NC2=NCCS2)C(C)C)c1	DNMT1 inh 66 | DNMT1 confirm inactive | Beacon interf inactive
COc1ccccc1-c1nnc(NC(=O)c2ccc3c(c2)OCO3)s1	DNMT1 inh 54.8 | DNMT1 confirm inactive | Beacon interf inactive
Cc1ccc(NC2=C/C(=N/S(=O)(=O)c3cccs3)c3ccccc3C2=O)cc1C	none
O=C(O)c1cccc(NC(=S)NC(=O)c2ccc(-c3ccc(Cl)cc3)o2)c1	none
S=c1[nH]nc(-c2cc(-c3ccco3)[nH]n2)n1-c1ccccc1Cl	DNMT1 inh 73, Scp1 inh 75 | Scp-1 conf 31 | Scp-1 MG ctr inactive | Scp1 DSF 11 | DNMT1 confirm inactive | Beacon interf inactive
Nc1c(-c2ccccc2)c(CSc2nc3ccccc3[nH]2)nn1-c1ccc(Cl)cc1	none
Cc1cc2oc(=O)cc(-c3cc4ccccc4o3)c2cc1O	LMPTP block 66, DNMT1 inh 81, Scp1 inh 91 | Scp-1 conf 79 | Scp-1 MG ctr inactive | Scp1 DSF inactive | DNMT1 confirm inactive | Beacon interf inactive
O=[N+]([O-])c1ccc(-c2cn(-c3ccc(Cl)cc3)cn2)cc1	DNMT1 inh 54.3, SUMO1 PPI mod 75.4 (no result: Scp1 inh) | DNMT1 confirm inactive | Beacon interf inactive
O=c1c2ccccc2c(C=Nc2cccc(S(=O)(=O)NCc3ccco3)c2)c(O)n1-c1ccc(Cl)cn1	none
COc1ccc(CN(CC(=O)NC2CCCC2)C(=O)CCC(=O)Nc2nc(C)cs2)cc1	none
CC(C)NC(=O)c1cc(C2CCCCN2S(=O)(=O)c2ccccc2)on1 (configuration not stated)	none (no result: Scp1 inh)
CCOc1ccc(NC(=O)CN(C)C(=O)c2ccc(N3CCCCC3)c([N+](=O)[O-])c2)cc1OCC	none
CCCCN(C(=O)CSCc1ccc(C)cc1)c1c(N)n(CCC)c(=O)[nH]c1=O	none
Cc1ccc(/C=C/C(=O)NCc2ccccn2)o1	DNMT1 inh 67, Scp1 inh 72 | Scp-1 conf 59 | Scp-1 MG ctr inactive | Scp1 DSF inactive | DNMT1 confirm inactive | Beacon interf inactive
O=C(CCN1C(=O)/C(=C\C=C\c2ccccc2)SC1=S)Nc1ccccc1C(=O)O	DNMT1 inh 75.3 | DNMT1 confirm inactive | Beacon interf inactive
C=CCn1c(=NC(=O)C2CCCCC2)sc2cc(NC(C)=O)ccc21	DNMT1 inh 51.2 | DNMT1 confirm inactive | Beacon interf inactive

Compound activity deposited in PubChem by Sanford-Burnham Center for Chemical Genomics.
